This is a sample that favours compounds with a hit; in the whole collection about 1.8% have one here.
PG9 binder: PG9 antibody binding by small molecule; TR-FRET gp120-PG9 antibody binding; inhibition, % at 6.7 µM; 360,000 tested, 0.43% active; in the data active = inhibition above about 8.5%
NR2E3 ag-1: agonists of human nuclear receptor NR2E3 | GST-NR2E3/biotin-RetCOR TR-FRET, 1536-well | inhibition of corepressor binding, % at 4.78 µM | 320,000 tested, 0.12% active | AID 2300;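 active = percent inhibition above the cutoff of mean plus 3 SD of all tested compounds, set per screening campaign, cut at about 20% in these data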;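 note: 0% = DMSO wells and 100% = biotin wells as full block of FRET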
Target sequence (Q9Y5X4 whole entry, looked up): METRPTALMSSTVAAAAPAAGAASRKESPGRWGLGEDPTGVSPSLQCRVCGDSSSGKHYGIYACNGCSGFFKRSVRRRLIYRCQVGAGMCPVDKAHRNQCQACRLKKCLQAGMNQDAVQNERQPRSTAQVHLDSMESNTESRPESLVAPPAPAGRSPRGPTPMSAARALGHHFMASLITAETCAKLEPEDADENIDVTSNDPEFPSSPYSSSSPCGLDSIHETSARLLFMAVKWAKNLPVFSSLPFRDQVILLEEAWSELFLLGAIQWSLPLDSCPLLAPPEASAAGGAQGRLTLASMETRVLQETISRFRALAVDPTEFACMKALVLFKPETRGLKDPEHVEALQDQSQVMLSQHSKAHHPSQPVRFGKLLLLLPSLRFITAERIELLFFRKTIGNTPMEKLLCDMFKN
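system = GST-tagged NR2E3 plus biotinylated RetCOR corepressor | input = 1.35 nM GST-NR2E3 | also added = 7 nM biotin-RetCOR | schedule = 5 h incubation at 4 °C | measured by = TR-FRET with europium anti-GST and streptavidin-D2, 340 nm excitation | read-out = percent loss of FRET ratio relative to control wells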
GalR3 antagonist: blocks the human galanin receptor 3; AID 651719; O60755; 360,000 tested, 0.44% active; inhibition, % at 3 µM; HEK293 GalR3-CNG cAMP membrane potential fluorescence; galR3 body fused to GalR1 C-terminus;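 active = inhibition above the screen-wide average plus 3 SD, cut at about 13% in these data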;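 note: forskolin and galanin both at EC90 stimulate the cells; cAMP rise reported by CNG channel membrane potential dye signal; 0% = forskolin plus galanin with DMSO and 100% = forskolin alone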
Target sequence (O60755 1-299 limits assumed): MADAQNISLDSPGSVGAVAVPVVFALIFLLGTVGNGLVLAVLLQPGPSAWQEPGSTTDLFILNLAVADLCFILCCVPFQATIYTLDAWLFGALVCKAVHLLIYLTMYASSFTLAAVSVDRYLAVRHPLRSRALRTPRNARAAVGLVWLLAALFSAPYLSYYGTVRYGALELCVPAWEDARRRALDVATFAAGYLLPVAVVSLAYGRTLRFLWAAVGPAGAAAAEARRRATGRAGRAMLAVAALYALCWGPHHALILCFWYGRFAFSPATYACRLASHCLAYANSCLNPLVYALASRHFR
NR2E3 ag-2: agonists of human NR2E3 nuclear receptor; Q9Y5X4; CHO-S Gal4-NCOR/VP16-NR2E3 two-hybrid, luciferase; inhibition of corepressor binding, % at 3.98 µM; 360,000 tested, 0.35% active;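 active = inhibition above the mean of all tested compounds plus 3 SD, cut at about 70% in these data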;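 note: 0% = DMSO with NR2E3 transfected cells and 100% = cells lacking NR2E3 construct; higher means lower luciferase signal from less NR2E3 corepressor binding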
Rev-erbA mod: Rev-erb alpha (human) modulation. 370,000 tested, 0.79% active. Rev-erbα–FITC-DNA binding, fluorescence polarization, 90 min. activity, % at 10 µM. AID 1259318;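 active = activity above about 14%, limit read from the data; passing the limit was not always enough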;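 note: 0% = DMSO wells with 35 nM protein and 100% = DMSO wells with 750 nM protein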
Rev-erbA confirm: confirmation of modulators of human Rev-erb alpha DNA binding. shares compounds with Rev-erbA mod. Rev-erb alpha FITC-DNA binding, fluorescence polarization, 90 min. activation, % at 25 µM. 3,000 tested, 61% active. AID 1259319;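 active = activation at or above a set limit, or at least 3 SD above the negative control mean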;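 note: 0% = 35 nM protein with DMSO and 100% = 750 nM protein high control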
RORg counter: affects RORgamma DNA binding in a Rev-erb alpha counter-screen; shares compounds with Rev-erbA mod; 910 tested, 8% active; purified RORgamma protein-FITC-DNA binding, fluorescence polarization; IC50, µM;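 active = Compounds whose fitted half-maximal concentration for disrupting protein-DNA binding is below 10 micromolar; the record names Rev-erb in its text, so the target is in doubt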
* marks the source's active call; other numbers are inactive results; i = inactive; nt = not tested or not shown.

SMILES | PG9 binder | NR2E3 ag-1 | GalR3 antagonist | NR2E3 ag-2 | Rev-erbA mod | Rev-erbA confirm | others
Cc1cnn(-c2ccc3nnc(-c4ccc(Cl)cc4)n3n2)c1 | -2 | 2 | -1 | -6 | 22* | 27*
COC(=O)c1cccc(Cn2ccc3ccc(-c4ccc5ccn(C(=O)c6ccccc6)c5c4)cc32)c1 | nt | nt | nt | nt | 17 | nt
CC1(C)Cc2c(c(N3CCOCC3)nc3sc4c(NN)ncnc4c23)CS1 | -2 | 1 | -4 | -27 | 28* | 34* | RORg counter=>40
CCOC(=O)O[C@H](C)OC(=O)C1N2C(=O)[C@H](NC(=O)C(N)c3ccccc3)C2SC1(C)C (stereo partly specified) | nt | nt | nt | nt | -2 | nt
C=CCn1c(SCC(=O)NCc2ccco2)nc2sc(C)c(C)c2c1=O | 3 | 2 | -4 | -12 | -1 | nt
Cc1cc(Br)c2nc(-c3ccccc3)c(Cc3cccc(Cl)c3)n2c1 | 8 | nt | -5 | -12 | 27* | 15*
CCOC(=O)[C@]12CCCC3=C1N(CCC3)C(=O)[C@@H](CC(=O)NCCc1ccccc1OC)C2 | nt | nt | nt | nt | 7 | nt
N#C/C(=C\c1ccc(Sc2ccc(Cl)cc2)o1)c1nc2ccccc2[nH]1 | -1 | 1 | -5 | -56 | 3 | nt
Cn1c(=O)c(NCCO)c2c3c(cccc31)C(=O)c1ccccc1-2 | -1 | -3 | 1 | -21 | 101* | 118* | RORg counter=>40
Clc1nc2c(-c3ccccc3)nnn2c2ccccc12 | 0 | 2 | 8 | -63 | 83* | 68* | RORg counter=>40
O=C(N[C@@H](Cc1cccnc1)C(=O)N1CCC[C@H]1C(=O)NCCc1ccccc1Cl)c1ccc(Cl)cc1Cl | 0 | nt | -5 | nt | -1 | nt
N#Cc1cc2c(nc1SCc1ccccc1)CCC2 | 0 | -3 | -1 | -15 | 45* | 25*
CN1C(=O)CSC1=NCC12CC3CC(CC(C3)C1)C2 | -1 | 1 | -6 | 1 | 24* | 32* | RORg counter=>40
COc1ccc(-c2cc3c(=O)n(CC(=O)NCc4ccc(Cl)cc4)ncn3n2)cc1 | 0 | -1 | nt | -20 | 21* | 5
Cc1ccc2c(c1)C1CS(=O)(=O)N(Cc3ccccc3)CN1C2 (stereo unspecified) | nt | nt | nt | nt | 2 | nt
CCCCOC(=O)c1cc(C)nc2ccc(Br)cc12 | 7 | 5 | -1 | 6 | 44* | 33* | RORg counter=>40
CN(CC(=O)Nc1cccc(F)c1)C(=O)CCc1nc2sc3c(c2c(=O)[nH]1)CCCC3 | 2 | 1 | -2 | 22 | 20* | 7
CCOc1ncccc1C(=O)OCc1cc(=O)oc2c(C)c(C)ccc12 | -2 | nt | -2 | -17 | 34* | 6
CCC[C@H]1[C@@H](N(C)Cc2cccs2)CC[C@@]23CCCN2C(=O)CCC[C@@H]13 | nt | nt | nt | nt | 43* | 52* | RORg counter=>40
COc1ccc(Cn2nnnc2CN(Cc2cc3cc(C)ccc3[nH]c2=O)C2CCCC2)cc1 | -1 | 4 | -9 | 6 | nt | nt
O=C(CSc1nnc(-c2ccncc2)n1-c1ccc(Cl)cc1)c1ccc(Cl)c(Cl)c1 | nt | nt | nt | nt | 31* | 31* | RORg counter=>40
COCCNc1cc(N)c([N+](=O)[O-])cc1[N+](=O)[O-] | -3 | -5 | -7 | -8 | 2 | nt
COc1ccc2nc(NC(=O)C3CCN(S(=O)(=O)c4cccc5nsnc45)CC3)sc2c1 | 1 | -1 | -4 | 3 | -2 | nt
CCOc1ccc(-c2nn3c(-c4ccccc4)nnc3s2)cc1 | 0 | 1 | -5 | -7 | -10 | nt
CCOc1cccc2sc(NC(=O)c3ccc(Br)s3)nc12 | 0 | 3 | -4 | -30 | 30* | 33* | RORg counter=>40
SMILES | PG9 binder | NR2E3 ag-1 | GalR3 antagonist | NR2E3 ag-2 | Rev-erbA mod | Rev-erbA confirm | others
CN1C(=O)c2cc(NC(=O)c3ccccc3)ccc2OC[C@H]2O[C@@H](CC(=O)NCC3CC3)CC[C@@H]21 | nt | nt | nt | nt | 34* | 22*
CCn1c(SCC(=O)Nc2cc(C)on2)nc2sc(C)c(C)c2c1=O | 7 | nt | -4 | nt | 27* | 35* | RORg counter=>40
O=C(COC(=O)c1ccc2c(c1)OCO2)NCc1ccc2c(c1)OCO2 | -1 | -1 | -6 | 16 | 0 | nt
O=C(/C=C\Nc1ccc2c(c1)OCO2)c1ccccn1 | -2 | 1 | 2 | -26 | 28* | 4
COc1ccc(-c2cc3ccc(OCC(C)=O)cc3oc2=O)cc1OC | -1 | 1 | 1 | -56 | 19* | 15
COc1cc(C2C(C(=O)c3cccs3)=C(O)C(=O)N2CCN2CCOCC2)cc(OC)c1OC (stereo unspecified) | -1 | 3 | -7 | -20 | 2 | nt
Cc1ccccc1CNC(=O)C1CCCN(c2ncccn2)C1 (stereo unspecified) | nt | nt | nt | nt | -1 | nt
O=C(c1ccccc1)N1N=C(c2ccccc2O)CC1c1ccccc1 (stereo unspecified) | 4 | -1 | -7 | 11 | 57* | 36* | RORg counter=6.9*
CC(C)(C#N)Cc1cc(CC(C)(C)C#N)cc(C(C)(C)C)c1 | 0 | 3 | -1 | -16 | 22* | 43* | RORg counter=>40
Cc1ccc(-c2c(C)sc(=NC(=O)c3ccco3)n2C)cc1 | 1 | 5 | -10 | -142 | 37* | 16*
CCc1ccc(NC(=O)CNC(=O)c2nn(-c3ccc(OC)cc3)c(=O)c3ccccc23)cc1 | 3 | 1 | -6 | 3 | 18 | nt
CS(=O)(=O)c1ccc2nc(NC(=O)Nc3ccc(Cl)c(Cl)c3)sc2c1 | -1 | 8 | 2 | -16 | 8 | nt
Cc1cc(N2CCN(C(=O)OC(C)(C)C)C[C@H]2C)ccc1Br | -1 | nt | 2 | nt | 15* | 4
C=CCn1c(SCC(=O)Nc2cc(C)on2)nc2sc(C)c(C)c2c1=O | -1 | -3 | -3 | 1 | 54* | 53* | RORg counter=>40
COc1ccc(C(C)(C)C)cc1NC(=O)C1=CC=CN2CCS(=O)(=O)N=C12 | 1 | nt | -5 | 6 | 24* | 30* | RORg counter=i
COc1ccc(S[C@]2(C(=O)N3CCOCC3)CC(=O)N(S(=O)(=O)c3ccc(F)cc3)[C@@H]2c2ccc(OC)cc2)cc1 | nt | nt | nt | nt | -2 | nt
CNC(=O)C[C@H]1CC[C@H]2[C@@H](COc3ccc(NC(=O)Nc4ccccc4)cc3C(=O)N2C)O1 | nt | nt | nt | nt | 28* | 14*
CCOC(=O)c1c(NC(=O)CN(CC)CC)sc2c1CCC2 | -2 | 1 | -2 | -5 | 33* | 0
Cc1ccc(NC(=O)C2CCCN(S(=O)(=O)c3ccc4[nH]c(=O)ccc4c3)C2)cc1C (stereo unspecified) | 6 | 1 | 2 | 25 | 5 | nt
O=[N+]([O-])c1cc(-c2cnc3ccccc3n2)ccc1Oc1ccc(Cl)cc1 | 0 | 2 | 0 | -42 | 0 | nt
CSc1ccc(CCNC(=O)c2cc(-c3ccccc3)c(N3CCOCC3)s2)cc1 | 2 | 4 | -8 | -1 | 67* | 51* | RORg counter=i
Cn1c(CNc2ccccc2F)nc2ccccc21 | nt | nt | nt | nt | -2 | nt
COC(=O)[C@]12C[C@H](CC(=O)NCCc3ccccc3OC)C(=O)N(Cc3ccc4c(c3)OCO4)C1=C[C@H](C(C)C)O[C@@H]2C1CC1 | nt | nt | nt | nt | 3 | nt

Bioassay records from PubChem BioAssay.
